According to PMC4423195 (Cell Death and Differentiation, 2015):
“Also recorded” adds a separate entry of the source.

How the values were obtained:
HT22 cells [1] = experiment: FITC-Aβ42O binding/uptake in HT22 cells; assay type: cell-based, mouse; details: FITC-Aβ42O 0.1 μM, 2 h; MAB1965 1 : 500, MnCl2 0.5 mM or MgCl2 5 mM; n=4 replicates
HT22 cells [2] = experiment: H2DCF general ROS imaging; assay type: cell-based, mouse; details: Aβ42O 1 μM, 2 h, n=6
Procedure, shortened: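 HT22 cells pretreated 45 min (methods; legend gives 1 h) with or without HUTS-4 (1:250), MAB1965 (1:250) or Nox inhibitor III (40 nM), then Aβ42 oligomers (1 μM, 2 h). After PBS wash, loaded with H2DCF at 50 nM final in HBSS for 15 min at 37°C. Live-cell fluorescence imaging at 37°C under identical acquisition settings.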

HT22 cells [3] = experiment: Mitosox-Red mitochondrial superoxide imaging; assay type: cell-based, mouse; details: Aβ42O 1 μM, 2 h, n=6
Procedure, shortened: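 Following 45 min (methods; 1 h per legend) pretreatment ± HUTS-4 (1:250), MAB1965 (1:250) or Nox inhibitor III (40 nM), HT22 cells received Aβ42 oligomers (1 μM, 2 h). Washed, given Mitosox-Red at 5 μM final in PBS for 15 min at 37°C, washed again, fixed and imaged by confocal microscopy with identical settings.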

HT22 cells [4] = experiment: JC-1 mitochondrial membrane potential imaging; assay type: cell-based, mouse; details: Aβ42O 1 μM, 2 h; HUTS-4 1 : 250, MAB1965 1 : 250, Nox inhibitor 40 nM; n=6
Procedure, shortened: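 HT22 cells pre-exposed 45 min (methods; legend says 1 h) to HUTS-4 (1:250), MAB1965 (1:250), Nox inhibitor III (40 nM) or none, then Aβ42 oligomers (1 μM, 2 h). Washed, incubated with JC-1 (0.5 μM final, PBS) 15 min at 37°C. Live-cell imaging at 37°C; membrane potential expressed as green/red ratio.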

14-3-3/SSH1 complex = experiment: 14-3-3/SSH1 complex, co-immunoprecipitation in HT22 cells; assay type: cell-based, mouse (HT22 mouse cell line); details: Aβ42O 1 μM, 2 h
[5] = biological target: β1-integrin-Fc (extracellular domain fused with human IgG-Fc) (Homo sapiens, UniProt P05556); experiment: ELISA binding of biotin-Aβ42 to purified β1-integrin-Fc; details: n=4 replicates
Sequence of β1-integrin-Fc (extracellular domain fused with human IgG-Fc) (P05556 21-728): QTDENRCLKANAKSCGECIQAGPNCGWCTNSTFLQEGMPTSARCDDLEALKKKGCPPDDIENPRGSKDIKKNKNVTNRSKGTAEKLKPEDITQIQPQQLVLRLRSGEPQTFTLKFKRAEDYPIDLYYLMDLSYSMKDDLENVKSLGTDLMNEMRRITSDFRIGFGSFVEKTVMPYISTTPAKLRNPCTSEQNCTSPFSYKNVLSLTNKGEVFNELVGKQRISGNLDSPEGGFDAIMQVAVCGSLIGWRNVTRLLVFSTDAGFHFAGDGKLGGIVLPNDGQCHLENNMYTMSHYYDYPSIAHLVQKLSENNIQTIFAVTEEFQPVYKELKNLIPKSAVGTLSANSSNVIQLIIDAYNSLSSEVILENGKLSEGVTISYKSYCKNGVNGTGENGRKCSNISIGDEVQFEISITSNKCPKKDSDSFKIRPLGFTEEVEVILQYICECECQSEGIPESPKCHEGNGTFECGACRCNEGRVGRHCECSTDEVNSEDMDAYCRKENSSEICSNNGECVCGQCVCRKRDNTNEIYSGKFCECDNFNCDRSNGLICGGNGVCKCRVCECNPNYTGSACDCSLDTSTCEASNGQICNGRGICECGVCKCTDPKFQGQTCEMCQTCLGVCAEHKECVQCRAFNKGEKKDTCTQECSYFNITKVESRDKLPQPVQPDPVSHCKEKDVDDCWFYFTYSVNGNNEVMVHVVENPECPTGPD

[6] = test system: DIV21 primary hippocampal neurons; experiment: FITC-Aβ42O binding to DIV21 primary hippocampal neurons; assay type: cell-based; details: 100 nM FITC-Aβ42O, 1 h, 37 °C
Drebrin = Drebrin staining in DIV21 hippocampal neurons; assay type: cell-based, mouse; details: Aβ42O 1 μM, 2 h, n=4–6 replicates
Procedure, shortened: (§1)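 Hippocampal neurons from P0 WT or Cofilin+/− pups grown on poly-D-lysine to DIV21, then given Aβ42 oligomers (1 μM, 2 h). Fixed in 4% paraformaldehyde 15 min at RT, serum-blocked, primary antibody (Drebrin or PSD95) overnight at 4°C, secondary 45 min at RT; F-actin stained by rhodamine-phalloidin. Mean intensity measured in spine-containing neurites; n=4–6, ANOVA with Tukey test.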

[7] = test system: transferrin receptor (TfR); experiment: Cell surface biotinylation, surface TfR in HT22 cells; assay type: cell-based, mouse (HT22 mouse cell line); details: Aβ42O 1 μM, 2 h or FN coating; surface/total; n⩾3 replicates
HT22 cells [8] = experiment: Annexin V/PI apoptosis assay, HT22 cells; assay type: cell-based, mouse; details: Aβ42O 1 μM, 24 h / 18 h, 1% FBS; n=4 replicates
Procedure, shortened: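 HT22 cells transfected for 48 h with Lipofectamine 2000 with control or SSH1 siRNA (100 nM final), then exposed to Aβ42 oligomers (1 μM, 18 h) in 1% FBS medium. Cells stained on coverslips with FITC-Annexin V and propidium iodide for 20 min at 25°C in the dark, PBS-washed and imaged by fluorescence confocal microscopy. Annexin V marks early apoptosis, PI late apoptosis.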

PSD95 = PSD95 staining in DIV21 hippocampal neurons; assay type: cell-based, mouse; details: Aβ42O 1 μM, 2 h, n=4–6 replicates
Procedure, shortened: as §1

focal Vinculin = experiment: Focal Vinculin immunostaining in DIV21 primary hippocampal neurons; assay type: cell-based; details: Aβ42O 1 μM, 2 h, n=5 replicates
Talin [9] = experiment: FC-enriched fractionation of HT22 cells, Talin; assay type: cell-based, mouse (HT22 mouse cell line); details: Aβ42O (1 μM in text; 0, 0.25, 2 μM for 0, 2, 4 h in Figure S3 legend)
Procedure, shortened: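 HT22 cells exposed to Aβ42 oligomers. Cytosolic proteins released with saponin buffer (0.1% saponin, 25 mM HEPES, 75 mM potassium acetate) for 10 min on ice. Remaining membrane/cytoskeletal proteins extracted in 2× SDS sample buffer with sonication to give the focal-contact-enriched fraction. Talin detected by immunoblot with ECL.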

Talin [10] = experiment: FC-enriched fractionation of primary cortical neurons, Talin; assay type: cell-based, mouse; details: Aβ42O 1 μM, 2 h, n=3 replicates
Procedure, shortened: (§2)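 DIV14 cortical neurons from P0 WT or Cofilin+/− pups given Aβ42 oligomers (1 μM, 2 h). Cytosol extracted with saponin buffer (0.1% saponin, 25 mM HEPES, 75 mM potassium acetate) 10 min on ice; residue taken up in 2× SDS sample buffer with sonication (focal-contact fraction). Talin/Vinculin immunoblotted and normalized to vehicle controls set at 100%; n=3, t-test.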

Vinculin = experiment: FC-enriched fractionation of primary cortical neurons, Vinculin; assay type: cell-based, mouse; details: Aβ42O 1 μM, 2 h, n=3 replicates
Procedure, shortened: as §2

Cofilin (mitochondrial) = experiment: Translocation of Cofilin to mitochondria in HT22 cells; assay type: cell-based, mouse (HT22 mouse cell line); details: Aβ42O 1 μM; 0, 2, 4 h; n=4 replicates
Procedure, shortened: (§3)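 HT22 cells exposed to Aβ42 oligomers (1 μM) for 0, 2 or 4 h. Intact mitochondria separated from cytosol with a commercial isolation kit. Protein measured by BCA. Equal amounts run on SDS-PAGE, blotted to nitrocellulose, probed and detected by peroxidase secondary/ECL. Bands quantified densitometrically; n=4 replicates, t-test.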

PrP^c = assay type: cell-based, mouse (HT22 mouse cell line)
activated β1-integrin = experiment: FITC-HUTS-4 staining of activated β1-integrin in primary hippocampal neurons; assay type: cell-based; details: DIV14 fixed and permeabilized neurons; Aβ42O 1 μM, 2 h; n=4 replicates
F-actin = F-actin staining in DIV21 hippocampal neurons; assay type: cell-based, mouse; details: Aβ42O 1 μM, 2 h, n=4–6 replicates
Procedure, shortened: as §1

SSH1/Cofilin complex = experiment: SSH1/Cofilin complex, co-immunoprecipitation in HT22 cells; assay type: cell-based, mouse (HT22 mouse cell line); details: Aβ42O 1 μM, 2 h; n=3 replicates
[11] = test system: Cofilin (phospho-Cofilin); experiment: Immunoblot of phospho-Cofilin in primary cortical neurons; assay type: cell-based, mouse; details: Aβ42O 1 μM, 2 h, n=4 replicates
[12] = test system: Cofilin (phospho-Cofilin); experiment: Cytosolic phospho-Cofilin in HT22 cells; assay type: cell-based, mouse (HT22 mouse cell line); details: Aβ42O 1 μM; 0, 2, 4 h
Procedure, shortened: as §3

[13] = SDS-PAGE/immunoblotting of Aβ42 oligomer preparations; assay type: physicochemical; details: immunoblotting of Aβ42O preparation
β1-integrin = assay type: cell-based, mouse (HT22 mouse cell line); details: Aβ42O 1 μM, 2 h; direct immunoblotting (total)
[14] = HUTS-4 1 : 250, MAB1965 1 : 250, Nox inhibitor 40 nM
[15] = DIV14 Cofilin^+/− cortical neurons

For `[Cl][Mn][Cl]` [MnCl2], the “effect on FITC-Aβ42O binding to HT22 cells” value (HT22 cells [1]) was “significantly reduced”.

For `c1ccc(Cn2nnc3c(Sc4nc5ccccc5o4)ncnc32)cc1` [NOX inhibitor], the “prevention of Aβ42O-induced change in H2DCF” value (HT22 cells [2]; [14]) was “significantly prevented such changes”, the “prevention of Aβ42O-induced change in Mitosox-Red” value (HT22 cells [3]; [14]) was “significantly prevented such changes” and the “extent of restoration of JC-1 membrane potential” value (HT22 cells [4]) was “not fully restored”.

For `Cc1c(C)c2c(c(C)c1O)CCC(C)(C(=O)O)O2` (stereo not shown) [Trolox], the “restoration of 14-3-3/SSH1 complexes reduced by Aβ42O” value (14-3-3/SSH1 complex; prior treatment 30 min, MAB1965 1:250 or Trolox 200 µM) was “largely restored”.

For “Aβ42 monomers: freshly solubilized monomer; tested as biotin-Aβ42M”, the “binding to β1-integrin-Fc, monomers and fibrils” value ([5]; 5 mM MgCl2, biotin-Aβ42M or biotin-Aβ42F) was “bound poorly to β1-integrin-Fc”.

With “FITC-Aβ42O: FITC-Aβ1-42 (American Peptide), oligomer preparation” the “FITC-Aβ42O binding to neurons (localisation)” value [6] was “associated with dendrites and dendritic spines”.

In the case of “amyloid-β protein 1–42 oligomers [Aβ42O]”, the “effect on Drebrin, WT neurons” value (Drebrin; spine-containing neurites) is reported as “significantly depleted F-actin, Drebrin, and PSD95”, the “effect on Drebrin, Cofilin^+/− neurons” value (Drebrin; Cofilin^+/−) is reported as “no significant effects” and the “ROS levels (H2DCF)” value (HT22 cells [2]) is reported as “increased ROS levels”. The “effect on surface TfR” value [7] was “no significant effect on surface TfR”, the “induction of early (Annexin V) and late (PI) apoptosis” value (HT22 cells [8]) was “significant induction of early (Annexin V) and late (PI) apoptosis” and the “effect on PSD95, WT neurons” value (PSD95; spine-containing neurites) was “significantly depleted F-actin, Drebrin, and PSD95”. The “effect on PSD95, Cofilin^+/− neurons” value (PSD95; Cofilin^+/−) was “no significant effects”, the “binding to β1-integrin-Fc with MnCl2” value ([5]; MnCl2 0.5 mM) was “essentially eliminated Aβ42O binding; also recorded: failed to support Aβ42O binding to β1-integrin-Fc” and the “binding to β1-integrin-Fc in the absence of cation” value ([5]; no cation / absence of Mg^2+) was “did not bind to β1-integrin-Fc; also recorded: minimal binding”. For the same molecule, the “focal Vinculin immunoreactivity in spine-containing dendrites” value (focal Vinculin) was “significantly reduced focal Vinculin immunoreactivity”, the “effect on FC-enriched Talin, HT22 cells” value (Talin [9]) was “saliently reduced FC-enriched but not cytosolic (cyto) Vinculin and Talin” and the “mitochondrial superoxide (Mitosox-Red)” value (HT22 cells [3]) was “increased mitochondrial superoxide (Mitosox-Red)”. The “effect on FC Talin, Cofilin^+/− neurons” value (Talin [10]; [15]) was “did not significantly deplete Vinculin and Talin”, the “effect on FC-enriched/focal Talin, WT primary neurons” value (Talin [10]; DIV14 cortical neurons) was “saliently reduced FC-enriched but not cytosolic (cyto) Vinculin and Talin; also recorded: depleted focal Vinculin and Talin” and the “effect on FC Vinculin, Cofilin^+/− neurons” value (Vinculin; [15]) was “did not significantly deplete Vinculin and Talin”. The “effect on FC-enriched/focal Vinculin, WT primary neurons” value (Vinculin; DIV14 cortical neurons) was “saliently reduced FC-enriched but not cytosolic (cyto) Vinculin and Talin; also recorded: depleted focal Vinculin and Talin”, the “translocation of Cofilin to mitochondria” value (Cofilin (mitochondrial)) was “rapidly increased the translocation of Cofilin to mitochondria” and the “effect on surface PrP^c” value (PrP^c) was “unaffected”. The “reduction of FITC-HUTS-4-positive activated β1-integrin” value (activated β1-integrin) was greater than 50%, the “effect on F-actin, WT neurons” value (F-actin; spine-containing neurites) was “significantly depleted F-actin, Drebrin, and PSD95” and the “effect on F-actin, Cofilin^+/− neurons” value (F-actin; Cofilin^+/−) was “no significant effects”. The 14-3-3/SSH1 complexes (14-3-3/SSH1 complex) was “reduced 14-3-3/SSH1 complexes”, the SSH1/Cofilin complexes (SSH1/Cofilin complex) was “significantly increased SSH1/Cofilin complexes” and the Cofilin dephosphorylation/activation ([11]; WT primary cortical neurons) was “significantly induced Cofilin dephosphorylation/activation”. For the same molecule, the “Cofilin dephosphorylation in β1-integrin cKO neurons” value ([11]; β1-integrin cKO neurons (Lenti-Cre-mRFP)) was “absent in β1-integrin cKO neurons”, the “phospho-Cofilin in the cytosol” value [12] was “decreasing phospho-Cofilin in the cytosol” and the “oligomeric state on SDS-PAGE” value [13] was “contained SDS-resistant dimers, trimers, and tetramers”. For the same molecule, the “effect on total β1-integrin” value (β1-integrin) was “without altering total β1-integrin”.

With fibronectin [FN] the “effect on surface TfR” value [7] was “modestly, but significantly, increased surface/total transferrin receptor (TfR)” and the “effect on surface PrP^c” value (PrP^c) was “unaffected”.
